Data taken from ChEMBL document CHEMBL1811814, “Synthesis and evaluation of indole, pyrazole, chromone and pyrimidine based conjugates for tumor growth inhibitory activities--development of highly efficacious cytotoxic agents” (Eur J Med Chem, 2010).

What was measured:
Assay type in all cases: functional
NCI-H522 = assay: Growth inhibition of human NCI-H522 cells
SR = assay: Growth inhibition of human SR cells
SF-268 = assay: Growth inhibition of human SF268 cells
UACC-257 = assay: Growth inhibition of human UACC257 cells
[1] = Growth inhibition of human […] cells assessed tumor cell growth at 10^-5 M; set-up: scale not given: the % may be the effect or the level left
Outline: (§1)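 NCI 60-human-tumor-cell-line panel screen. Each compound was tested at a single concentration of 10^-5 M, and percent growth of tumor cells was recorded for each cell line. Growth inhibition was expressed from these percent-growth values.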

A549 = assay: Growth inhibition of human A549 cells assessed tumor cell growth at 10^-5 M; set-up: scale not given: the % may be the effect or the level left; outline: as §1
A498 = assay: Growth inhibition of human A498 cells
SNB-75 = assay: Growth inhibition of human SNB75 cells assessed tumor cell growth at 10^-5 M; set-up: scale not given: the % may be the effect or the level left
Outline: (§2)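 Single-dose screen at 10^-5 M across the 60 human tumor cell line panel, run to NCI standards. The value is the percent growth of each cell line in the presence of compound. Compounds active at this dose moved on to five-concentration testing (10^-4 to 10^-8 M).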

ACHN = assay: Growth inhibition of human ACHN cells
COLO 205 = assay: Growth inhibition of human COLO205 cells
SNB-19 = assay: Growth inhibition of human SNB19 cells
UO-31 = assay: Growth inhibition of human UO31 cells assessed tumor cell growth at 10^-5 M; set-up: scale not given: the % may be the effect or the level left; outline: as §2
NCI-H226 = assay: Growth inhibition of human NCI-H226 cells
NCI-H460 = assay: Growth inhibition of human NCI-H460 cells assessed tumor cell growth at 10^-5 M; set-up: scale not given: the % may be the effect or the level left; outline: as §1
CCRF-CEM = assay: Growth inhibition of human CCRF-CEM cells
MOLT-4 = assay: Growth inhibition of human MOLT4 cells
MDA-MB-231 = assay: Growth inhibition of human MDA-MB-231 cells
LOX IMVI [2] = assay: Growth inhibition of human LOXIMVI cells assessed tumor cell growth at 10^-5 M; set-up: scale not given: the % may be the effect or the level left; outline: as §1
Malme-3M = assay: Growth inhibition of human MALME-3M cells
SW-620 = assay: Growth inhibition of human SW620 cells assessed tumor cell growth at 10^-5 M; set-up: scale not given: the % may be the effect or the level left; outline: as §2
RXF 393 = assay: Growth inhibition of human RXF393 cells
IGROV-1 = assay: Growth inhibition of human IGROV1 cells assessed tumor cell growth at 10^-5 M; set-up: scale not given: the % may be the effect or the level left; outline: as §1
LOX IMVI [3] = assay: Growth inhibition of human LOXIMVI cells
HOP-62 = assay: Growth inhibition of human HOP62 cells assessed tumor cell growth at 10^-5 M; set-up: scale not given: the % may be the effect or the level left; outline: as §1
T47D = assay: Growth inhibition of human T47D cells
[4] = read-out: LC50 (the source's name)

For `CC1=NN(c2cccc(Cl)c2)C(=O)/C1=C\C=C\c1ccccc1`, the GI50 (NCI-H522) was 2.6 µM, the LC50 (concentration killing 50% of cells) (NCI-H522) was over 100 µM and the GI50 (SR) was 2.3 µM. The CC50 (SR; [4]) was over 100 µM, the GI50 (SF-268) was 2.3 µM and the CC50 (SF-268; [4]) was over 100 µM. The GI50 (UACC-257) was 2.1 µM, the CC50 (UACC-257; [4]) was over 100 µM and the Activity [1] was 15.38%. For the same compound, the Activity (A549) was 94.48%, the GI50 (A498) was 17.7 µM and the CC50 (A498; [4]) was over 100 µM. For the same compound, the Activity (SNB-75) was 62.01%, the GI50 (ACHN) was 1.7 µM and the CC50 (ACHN; [4]) was 6.1 µM. For the same compound, the GI50 (COLO 205) was 2.3 µM, the LC50 (COLO 205) was over 100 µM and the GI50 (SNB-19) was 5.6 µM. It also gave a CC50 (SNB-19; [4]) of over 100 µM, an Activity (UO-31) of 69.7% and a GI50 (NCI-H226) of 2.6 µM. It also gave a CC50 (NCI-H226; [4]) of 64.5 µM, an Activity (NCI-H460) of 100.76% and a GI50 (CCRF-CEM) of 3.1 µM. It also gave a CC50 (CCRF-CEM; [4]) of over 100 µM, a GI50 (MOLT-4) of 3.1 µM and an LC50 (MOLT-4) of over 100 µM. For the same compound, the GI50 (MDA-MB-231) was 2.2 µM, the CC50 (MDA-MB-231; [4]) was over 100 µM and the Activity (LOX IMVI [2]) was -87.87%. For the same compound, the GI50 (Malme-3M) was 2.7 µM, the CC50 (Malme-3M; [4]) was over 100 µM and the Activity (SW-620) was 1.26%. It also gave a GI50 (RXF 393) of 2.1 µM, a CC50 (RXF 393; [4]) of 7.2 µM and an Activity (IGROV-1) of 45.54%. The GI50 (LOX IMVI [3]) was 1.4 µM, the CC50 (LOX IMVI [3]; [4]) was 6.7 µM and the Activity (HOP-62) was 6.78%. It also gave a GI50 (T47D) of 2.2 µM and a CC50 (T47D; [4]) of over 100 µM.
